# Key:
# [1] = biological target: T1, hpol κ (Homo sapiens, UniProt Q9UBT6); experiment: Gel-based primer extension assay; type: biochemical; settings: 10 μM IAG-10, 1 nM hpol κ
# T1 sequence (Q9UBT6 19-526): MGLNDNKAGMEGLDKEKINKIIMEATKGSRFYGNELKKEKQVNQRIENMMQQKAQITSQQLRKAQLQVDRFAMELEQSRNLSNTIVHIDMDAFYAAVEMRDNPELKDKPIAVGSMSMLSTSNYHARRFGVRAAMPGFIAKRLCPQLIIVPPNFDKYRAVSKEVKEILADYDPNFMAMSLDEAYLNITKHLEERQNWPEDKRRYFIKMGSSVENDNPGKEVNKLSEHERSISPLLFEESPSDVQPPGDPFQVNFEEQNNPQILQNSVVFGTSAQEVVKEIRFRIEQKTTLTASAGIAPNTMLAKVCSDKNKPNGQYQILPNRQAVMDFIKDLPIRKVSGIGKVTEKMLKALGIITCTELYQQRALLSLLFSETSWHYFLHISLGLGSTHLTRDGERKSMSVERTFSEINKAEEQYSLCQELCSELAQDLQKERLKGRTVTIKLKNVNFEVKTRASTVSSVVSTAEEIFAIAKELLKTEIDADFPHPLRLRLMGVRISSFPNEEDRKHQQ
# [2] = biological target: T2, hpol η (Homo sapiens, UniProt Q9Y253); experiment: Gel-based primer extension assay; type: biochemical; settings: 10 μM IAG-10, 2 nM hpol η
# T2 sequence (Q9Y253 1-437): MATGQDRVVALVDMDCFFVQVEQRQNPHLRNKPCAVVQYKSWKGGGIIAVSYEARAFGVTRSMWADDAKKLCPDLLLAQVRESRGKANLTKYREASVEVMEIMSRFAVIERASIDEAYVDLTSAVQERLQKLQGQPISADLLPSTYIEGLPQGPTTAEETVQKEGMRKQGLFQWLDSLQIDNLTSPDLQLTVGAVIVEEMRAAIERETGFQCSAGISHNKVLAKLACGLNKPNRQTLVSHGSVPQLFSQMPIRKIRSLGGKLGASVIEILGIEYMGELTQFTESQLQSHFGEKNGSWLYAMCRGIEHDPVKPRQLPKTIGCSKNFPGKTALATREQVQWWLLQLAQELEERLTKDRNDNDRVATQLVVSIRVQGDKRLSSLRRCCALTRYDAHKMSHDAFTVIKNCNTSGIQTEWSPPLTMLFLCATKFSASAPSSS
# [3] = biological target: T3, hpol ι (Homo sapiens, UniProt Q9UNA4); experiment: Gel-based primer extension assay; type: biochemical; settings: 10 μM IAG-10, 10 nM hpol ι
# T3 sequence (Q9UNA4 1-446): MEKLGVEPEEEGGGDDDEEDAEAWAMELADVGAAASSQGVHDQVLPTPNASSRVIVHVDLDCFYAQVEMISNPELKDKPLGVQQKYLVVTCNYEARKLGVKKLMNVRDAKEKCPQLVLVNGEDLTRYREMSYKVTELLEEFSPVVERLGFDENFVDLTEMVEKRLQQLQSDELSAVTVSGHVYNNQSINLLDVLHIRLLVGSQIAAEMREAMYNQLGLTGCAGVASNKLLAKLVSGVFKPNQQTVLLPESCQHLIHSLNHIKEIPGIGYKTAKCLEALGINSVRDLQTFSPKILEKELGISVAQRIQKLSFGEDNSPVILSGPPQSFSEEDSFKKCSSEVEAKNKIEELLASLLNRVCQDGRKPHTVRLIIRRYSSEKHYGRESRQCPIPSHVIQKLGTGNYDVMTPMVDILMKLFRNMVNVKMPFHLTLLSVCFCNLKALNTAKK
# [4] = biological target: T4, hRev1 (Homo sapiens, UniProt Q9UBZ9); experiment: Gel-based primer extension assay; type: biochemical; settings: 10 μM IAG-10, 10 nM hRev1
# T4 sequence (Q9UBZ9 330-833): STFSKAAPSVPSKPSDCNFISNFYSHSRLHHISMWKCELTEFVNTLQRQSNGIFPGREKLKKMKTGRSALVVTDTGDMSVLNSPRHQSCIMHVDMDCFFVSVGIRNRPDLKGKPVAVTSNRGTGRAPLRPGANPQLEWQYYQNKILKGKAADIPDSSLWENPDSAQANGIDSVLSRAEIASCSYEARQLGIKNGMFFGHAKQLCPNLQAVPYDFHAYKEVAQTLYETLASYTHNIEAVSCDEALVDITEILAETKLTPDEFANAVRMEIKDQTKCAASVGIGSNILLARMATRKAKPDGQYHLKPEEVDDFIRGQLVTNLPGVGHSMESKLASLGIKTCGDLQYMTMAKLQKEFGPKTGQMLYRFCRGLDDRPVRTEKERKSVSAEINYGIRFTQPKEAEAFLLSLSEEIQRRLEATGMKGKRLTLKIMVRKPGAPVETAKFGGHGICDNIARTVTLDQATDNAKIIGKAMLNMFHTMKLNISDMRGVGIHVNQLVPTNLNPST
# [5] = biological target: T1, hpol κ; experiment: HPG chemical footprinting with LC-MS; settings: 10 μM hpol κ, IAG-10 20 and 100 μM, 500 μM HPG
# [6] = test system: hpol κ-proficient HAP-1 cells; experiment: Alkaline comet assay; type: cell-based, human
# Method in brief: (§1)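 100 000 HAP-1 cells per well, test compound 0.5 μM alone or with alkylating agent (100 μM), 1 h; DMSO control. Cells embedded in low-melting agarose (200–300 per well), lysed 1 h, alkaline unwinding (200 mM NaOH, 1 mM EDTA) 20 min RT, electrophoresis 21 V, 30 min, 4 °C, SYBR Gold stain. Read-out is % DNA in tail per cell; ≥20 cells per replicate, three biological replicates, mean ±SD.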
# [7] = test system: hpol κ-deficient HAP-1 cells; experiment: Alkaline comet assay; type: cell-based, human
# Method in brief: as §1
# [8] = test system: hpol κ-proficient HAP-1 cells; experiment: supF mutagenesis assay; type: cell-based, human; settings: 1 μM IAG-10, 24 h
# Method in brief: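 HAP-1 cells at ~80% confluency (IMDM, 10% FBS) lipofected for 24 h with pSP189 supF plasmid (10 μg per 10 cm dish), ±1 μM test compound. Plasmid was unmodified or pretreated with 100 mM MMS (HEPES pH 7.5, RT, 1 h). Recovered plasmid DpnI-digested, electroporated into E. coli MBM7070, plated on ampicillin/IPTG/X-gal. Mutation frequency = white/(blue + white); ≥10 000 colonies per condition; biological triplicate, mean ±SD.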
# [9] = 100 μM TMZ + 0.5 μM IAG-10, compared with TMZ alone
structure (smiles),measurement,setting,value
"Cl.[H]/N=C(\N)NN=Cc1cn(C(=O)c2cccc3ccccc23)c2ccc(Cl)cc12 [IAG-10, (E)-2-((1-(1-naphthoyl)-5-chloro-1H-indol-3-yl)-methylene)hydrazine-1-carboximidamide hydrochloride]",polymerase activity in presence of compound,[1],only hpol κ was inhibited
same,polymerase activity in presence of compound,[2],only hpol κ was inhibited
same,polymerase activity in presence of compound,[3],only hpol κ was inhibited
same,polymerase activity in presence of compound,[4],only hpol κ was inhibited
same,change in the fraction of HPG-modified peptides containing Arg48,[5],large increase
same,"decrease in the fraction of HPG-modified peptides (Arg145, Arg149, Arg505)",[5],> 50%
same,DNA damage (% DNA in tail) compared to control,"[6]; 0.5 μM IAG-10 alone, 1 h",approximately twofold
same,DNA damage (% DNA in tail),[6]; [9],increased even further
same,DNA damage (% DNA in tail) over control,"[7]; 0.5 μM IAG-10 alone, 1 h",did not increase DNA damage over control
same,DNA damage (% DNA in tail),[7]; [9],did not increase further
same,"mutation frequency, MMS-damaged DNA over undamaged control plasmid",[8],approximately twofold
same,"mutation frequency, undamaged pSP189 plasmid",[8],did not change the mutation frequency

# Reference: paper PMC7357868 (ACS chemical biology, 2019)
